# Experimental data taken from ChEMBL document CHEMBL1145402, “Discovery of potent and muscle selective androgen receptor modulators through scaffold modifications” (J Med Chem, 2007).
# pEC50, pIC50, pKi: −log10 of the molar value.
# Experiments:
# [1] = biological target: T1, Androgen receptor (Homo sapiens, UniProt P10275); test: Agonist activity at androgen receptor expressed in C2C12 mouse cells by luciferase reporter transactivation assay; type: functional, cell-based
# T1 sequence (P10275 whole entry): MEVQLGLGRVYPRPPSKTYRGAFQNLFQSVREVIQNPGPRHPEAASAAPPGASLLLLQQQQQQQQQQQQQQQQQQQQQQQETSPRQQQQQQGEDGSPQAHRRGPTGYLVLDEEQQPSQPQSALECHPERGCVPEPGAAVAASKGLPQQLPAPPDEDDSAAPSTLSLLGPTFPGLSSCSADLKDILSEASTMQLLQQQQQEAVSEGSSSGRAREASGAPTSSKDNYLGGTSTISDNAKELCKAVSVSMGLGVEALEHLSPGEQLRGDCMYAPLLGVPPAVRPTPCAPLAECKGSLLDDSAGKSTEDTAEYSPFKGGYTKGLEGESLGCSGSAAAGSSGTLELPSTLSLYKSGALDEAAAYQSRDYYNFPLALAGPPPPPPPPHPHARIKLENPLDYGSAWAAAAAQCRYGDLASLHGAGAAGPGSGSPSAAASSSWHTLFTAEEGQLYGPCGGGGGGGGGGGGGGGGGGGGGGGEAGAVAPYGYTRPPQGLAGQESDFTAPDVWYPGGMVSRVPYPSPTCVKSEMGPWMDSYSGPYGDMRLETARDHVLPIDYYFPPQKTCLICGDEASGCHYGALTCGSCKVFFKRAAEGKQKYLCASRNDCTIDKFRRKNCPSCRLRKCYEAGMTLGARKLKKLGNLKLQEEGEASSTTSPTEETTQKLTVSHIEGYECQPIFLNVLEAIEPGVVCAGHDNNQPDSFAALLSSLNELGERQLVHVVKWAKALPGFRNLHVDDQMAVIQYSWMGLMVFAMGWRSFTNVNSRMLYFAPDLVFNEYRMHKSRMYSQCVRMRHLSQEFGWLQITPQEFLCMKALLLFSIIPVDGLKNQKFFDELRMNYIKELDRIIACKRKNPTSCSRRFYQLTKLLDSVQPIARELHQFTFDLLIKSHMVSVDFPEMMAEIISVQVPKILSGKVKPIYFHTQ
# [2] = biological target: T1, Androgen receptor; test: Displacement of [3H]DHT from androgen receptor expressed in MDA-MB-453 cells; type: cell-based
# [3] = system: Rattus norvegicus; test: Stimulation of levator ani muscle weight in Sprague-Dawley rat at 1 mg/kg, po after 14 days; type: functional
# Method in brief: (§1)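 Mature male rats were castrated two weeks before treatment. Compound was given […] once daily for two weeks, then levator ani muscle and ventral prostate were weighed. Weights are expressed as percent of a sham-operated, vehicle-treated intact control group, ±SEM.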
# [4] = system: Rattus norvegicus; test: Stimulation of ventral prostate tissue weight in Sprague-Dawley rat at 1 mg/kg, po after 14 days; type: functional, Prostate gland; method in brief: as §1
# [5] = (§2) Cmax in Sprague-Dawley rat at 10 mg/kg, po; type: ADME, organism-based; set-up: dose 10 mg/kg, route oral; settings: in vivo
# [6] = AUC(0-4h) in Sprague-Dawley rat at 10 mg/kg; type: ADME, organism-based; set-up: time < 5 hr, dose 10 mg/kg; settings: plasma
# [7] = Aqueous solubility of the compound; type: physicochemical
# [8] = system: Rattus norvegicus; test: Stimulation of levator ani muscle weight in Sprague-Dawley rat at 0.01 mg/kg, po after 14 days; type: functional
# [9] = system: Rattus norvegicus; test: Stimulation of ventral prostate tissue weight in Sprague-Dawley rat at 0.01 mg/kg, po after 14 days; type: functional, Prostate gland
# [10] = system: Rattus norvegicus; test: Stimulation of levator ani muscle weight in Sprague-Dawley rat at 3 mg/kg, po after 14 days; type: functional; method in brief: as §1
# [11] = system: Rattus norvegicus; test: Stimulation of ventral prostate tissue weight in Sprague-Dawley rat at 3 mg/kg, po after 14 days; type: functional, Prostate gland; method in brief: as §1
# [12] = Half life in Sprague-Dawley rat at 10 mg/kg, po and 5 mg/kg, iv; type: ADME, organism-based; settings: in vivo
# Method in brief: (§3)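 Rat pharmacokinetics used 5 mg/kg i.v. and 10 mg/kg p.o. dosing. Oral bioavailability (F%), half-life, oral Tmax and total body clearance were derived from plasma concentrations.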
# [13] = Bioavailability in Sprague-Dawley rat at 10 mg/kg, po; type: ADME, organism-based; settings: in vivo; method in brief: as §3
# [14] = as §2; type: ADME, organism-based; set-up: dose 10 mg/kg, route oral; settings: in vivo; remark: listed apart in the source
# [15] = Tmax in Sprague-Dawley rat at 10 mg/kg, po; type: ADME, organism-based; set-up: dose 10 mg/kg, route oral; settings: in vivo; method in brief: as §3
# [16] = Clearance in Sprague-Dawley rat at 10 mg/kg, po and 5 mg/kg, iv; type: ADME, organism-based; settings: in vivo; method in brief: as §3
# [17] = Binding affinity to progesterone receptor; set-up: species or system Homo sapiens
# [18] = biological target: Estrogen receptor (Homo sapiens, UniProt P03372); test: Binding affinity to ERalpha
# [19] = biological target: T2, Glucocorticoid receptor (Homo sapiens, UniProt P04150); test: Binding affinity to glucocorticoid receptor
# T2 sequence (P04150 whole entry): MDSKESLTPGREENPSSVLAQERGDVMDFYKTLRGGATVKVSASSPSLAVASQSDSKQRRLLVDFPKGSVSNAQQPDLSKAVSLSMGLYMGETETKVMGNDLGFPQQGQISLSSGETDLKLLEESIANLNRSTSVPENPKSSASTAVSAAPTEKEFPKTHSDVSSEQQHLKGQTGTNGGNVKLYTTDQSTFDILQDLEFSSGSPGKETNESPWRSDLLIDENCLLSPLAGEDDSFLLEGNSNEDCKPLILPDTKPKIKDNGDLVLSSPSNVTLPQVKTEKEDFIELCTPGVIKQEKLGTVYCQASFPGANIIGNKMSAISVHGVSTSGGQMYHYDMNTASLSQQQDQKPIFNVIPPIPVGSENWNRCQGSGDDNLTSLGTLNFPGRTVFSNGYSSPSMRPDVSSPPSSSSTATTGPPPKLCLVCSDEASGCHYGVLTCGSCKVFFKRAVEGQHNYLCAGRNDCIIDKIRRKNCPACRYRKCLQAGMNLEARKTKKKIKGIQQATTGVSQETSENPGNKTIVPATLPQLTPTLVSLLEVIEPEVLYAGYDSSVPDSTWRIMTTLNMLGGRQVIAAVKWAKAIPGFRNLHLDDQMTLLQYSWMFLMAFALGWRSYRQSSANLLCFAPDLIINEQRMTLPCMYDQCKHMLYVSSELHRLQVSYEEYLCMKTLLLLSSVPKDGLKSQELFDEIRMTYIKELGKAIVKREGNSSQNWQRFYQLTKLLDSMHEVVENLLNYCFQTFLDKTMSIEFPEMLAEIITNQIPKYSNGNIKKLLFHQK
# [20] = biological target: T3, Sex hormone-binding globulin (Homo sapiens, UniProt P04278); test: Binding affinity to SHBG
# T3 sequence (P04278 whole entry): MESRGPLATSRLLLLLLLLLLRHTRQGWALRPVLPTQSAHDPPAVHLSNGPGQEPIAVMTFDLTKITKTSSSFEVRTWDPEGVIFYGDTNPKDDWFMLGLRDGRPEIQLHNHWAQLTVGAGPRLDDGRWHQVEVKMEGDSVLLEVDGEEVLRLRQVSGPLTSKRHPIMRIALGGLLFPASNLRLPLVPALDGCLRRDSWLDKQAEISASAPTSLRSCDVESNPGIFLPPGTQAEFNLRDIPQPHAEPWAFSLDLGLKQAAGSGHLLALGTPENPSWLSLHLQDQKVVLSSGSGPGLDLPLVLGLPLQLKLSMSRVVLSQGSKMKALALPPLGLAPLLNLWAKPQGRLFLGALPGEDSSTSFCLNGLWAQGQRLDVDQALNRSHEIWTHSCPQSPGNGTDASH
# [21] = biological target: T4, Aromatase (Homo sapiens, UniProt P11511); test: Inhibition of aromatase
# T4 sequence (P11511 whole entry): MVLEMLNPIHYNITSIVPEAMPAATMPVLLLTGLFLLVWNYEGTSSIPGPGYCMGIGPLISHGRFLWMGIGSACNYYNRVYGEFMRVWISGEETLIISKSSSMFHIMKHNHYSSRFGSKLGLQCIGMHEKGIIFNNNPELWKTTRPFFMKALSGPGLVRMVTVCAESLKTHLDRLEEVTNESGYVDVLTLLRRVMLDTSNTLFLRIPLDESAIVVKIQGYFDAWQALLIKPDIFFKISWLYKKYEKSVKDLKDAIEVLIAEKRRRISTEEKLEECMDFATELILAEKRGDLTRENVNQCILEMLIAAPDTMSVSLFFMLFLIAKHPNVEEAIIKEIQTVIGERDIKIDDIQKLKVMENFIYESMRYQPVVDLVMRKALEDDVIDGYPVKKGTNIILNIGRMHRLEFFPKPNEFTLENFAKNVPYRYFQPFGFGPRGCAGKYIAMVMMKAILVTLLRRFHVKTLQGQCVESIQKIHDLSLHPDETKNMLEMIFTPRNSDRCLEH
# [22] = Toxicity against human hepatocyte; type: cell-based; settings: hepatocytes
# [23] = biological target: Cytochrome P450 2C19 (Homo sapiens, UniProt P33261); test: Inhibition of CYP2C19; type: ADME
# [24] = biological target: T5, Cytochrome P450 1A2 (Homo sapiens, UniProt P05177); test: Inhibition of CYP1A2; type: ADME
# T5 sequence (P05177 whole entry): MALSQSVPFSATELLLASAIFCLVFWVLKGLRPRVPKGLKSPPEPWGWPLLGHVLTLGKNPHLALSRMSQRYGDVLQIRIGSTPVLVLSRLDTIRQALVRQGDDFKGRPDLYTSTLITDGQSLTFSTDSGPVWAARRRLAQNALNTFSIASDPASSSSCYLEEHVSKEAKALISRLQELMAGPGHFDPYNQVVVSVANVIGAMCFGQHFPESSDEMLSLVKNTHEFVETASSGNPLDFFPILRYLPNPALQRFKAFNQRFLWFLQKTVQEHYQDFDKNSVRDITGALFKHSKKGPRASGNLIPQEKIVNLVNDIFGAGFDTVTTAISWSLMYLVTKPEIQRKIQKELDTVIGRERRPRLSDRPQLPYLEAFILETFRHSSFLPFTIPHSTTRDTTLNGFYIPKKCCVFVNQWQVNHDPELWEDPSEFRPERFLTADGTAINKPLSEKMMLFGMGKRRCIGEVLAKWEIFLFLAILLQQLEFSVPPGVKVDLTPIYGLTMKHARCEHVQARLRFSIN
# [25] = biological target: Cytochrome P450 2C9 (Homo sapiens, UniProt P11712); test: Inhibition of CYP2C9; type: ADME
# [26] = biological target: Cytochrome P450 2D6 (Homo sapiens, UniProt P10635); test: Inhibition of CYP2D6; type: ADME
# [27] = biological target: Cytochrome P450 3A4 (Homo sapiens, UniProt P08684); test: Inhibition of CYP3A4; type: ADME
# [28] = biological target: hERG (Homo sapiens, UniProt Q12809); test: Inhibition of hERG at 30 uM by patch clamp method; type: toxicity
# Chain of hERG (Q12809 whole entry): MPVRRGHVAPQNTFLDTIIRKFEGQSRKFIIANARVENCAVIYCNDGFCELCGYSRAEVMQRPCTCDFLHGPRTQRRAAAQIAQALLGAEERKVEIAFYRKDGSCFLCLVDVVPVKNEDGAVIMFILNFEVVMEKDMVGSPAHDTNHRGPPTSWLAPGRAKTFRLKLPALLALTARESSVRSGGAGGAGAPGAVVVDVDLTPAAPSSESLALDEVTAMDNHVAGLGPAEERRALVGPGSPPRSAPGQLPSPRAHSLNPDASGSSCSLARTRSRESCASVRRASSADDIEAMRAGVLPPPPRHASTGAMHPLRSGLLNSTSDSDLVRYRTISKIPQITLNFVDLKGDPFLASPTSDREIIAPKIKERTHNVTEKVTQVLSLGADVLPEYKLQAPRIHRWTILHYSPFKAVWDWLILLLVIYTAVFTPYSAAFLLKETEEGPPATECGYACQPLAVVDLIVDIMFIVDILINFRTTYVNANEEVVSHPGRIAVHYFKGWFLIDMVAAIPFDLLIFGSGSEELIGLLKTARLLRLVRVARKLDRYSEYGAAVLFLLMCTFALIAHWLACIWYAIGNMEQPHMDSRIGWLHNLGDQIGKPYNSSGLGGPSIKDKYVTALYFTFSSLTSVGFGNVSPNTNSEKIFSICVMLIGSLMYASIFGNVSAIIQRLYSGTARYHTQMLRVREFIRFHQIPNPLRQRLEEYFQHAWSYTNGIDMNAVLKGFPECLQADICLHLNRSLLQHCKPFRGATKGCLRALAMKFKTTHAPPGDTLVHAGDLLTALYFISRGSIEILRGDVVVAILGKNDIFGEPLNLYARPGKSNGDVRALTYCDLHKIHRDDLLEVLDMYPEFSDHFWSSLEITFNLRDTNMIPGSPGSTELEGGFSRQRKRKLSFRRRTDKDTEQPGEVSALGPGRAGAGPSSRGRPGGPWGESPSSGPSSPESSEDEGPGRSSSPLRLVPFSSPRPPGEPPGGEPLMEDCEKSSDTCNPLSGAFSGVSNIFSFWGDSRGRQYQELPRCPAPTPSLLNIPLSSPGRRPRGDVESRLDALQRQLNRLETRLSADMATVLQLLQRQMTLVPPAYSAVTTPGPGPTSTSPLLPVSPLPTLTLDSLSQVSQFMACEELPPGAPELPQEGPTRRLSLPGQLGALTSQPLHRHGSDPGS
# Chain of Cytochrome P450 2D6 (P10635 whole entry): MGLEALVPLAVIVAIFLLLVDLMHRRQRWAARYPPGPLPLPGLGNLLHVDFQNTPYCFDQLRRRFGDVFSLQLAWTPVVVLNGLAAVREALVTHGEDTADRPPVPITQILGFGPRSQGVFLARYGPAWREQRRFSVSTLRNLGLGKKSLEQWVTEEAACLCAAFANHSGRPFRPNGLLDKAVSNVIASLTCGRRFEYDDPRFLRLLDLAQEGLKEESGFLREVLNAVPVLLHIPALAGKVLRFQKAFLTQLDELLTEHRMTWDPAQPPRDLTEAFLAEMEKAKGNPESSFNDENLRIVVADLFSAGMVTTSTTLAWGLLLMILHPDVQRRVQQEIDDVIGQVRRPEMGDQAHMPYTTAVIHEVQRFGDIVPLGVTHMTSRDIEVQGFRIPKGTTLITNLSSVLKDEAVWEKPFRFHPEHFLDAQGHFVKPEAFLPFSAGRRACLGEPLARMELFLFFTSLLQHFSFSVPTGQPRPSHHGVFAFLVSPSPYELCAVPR
# Chain of Cytochrome P450 2C19 (P33261 whole entry): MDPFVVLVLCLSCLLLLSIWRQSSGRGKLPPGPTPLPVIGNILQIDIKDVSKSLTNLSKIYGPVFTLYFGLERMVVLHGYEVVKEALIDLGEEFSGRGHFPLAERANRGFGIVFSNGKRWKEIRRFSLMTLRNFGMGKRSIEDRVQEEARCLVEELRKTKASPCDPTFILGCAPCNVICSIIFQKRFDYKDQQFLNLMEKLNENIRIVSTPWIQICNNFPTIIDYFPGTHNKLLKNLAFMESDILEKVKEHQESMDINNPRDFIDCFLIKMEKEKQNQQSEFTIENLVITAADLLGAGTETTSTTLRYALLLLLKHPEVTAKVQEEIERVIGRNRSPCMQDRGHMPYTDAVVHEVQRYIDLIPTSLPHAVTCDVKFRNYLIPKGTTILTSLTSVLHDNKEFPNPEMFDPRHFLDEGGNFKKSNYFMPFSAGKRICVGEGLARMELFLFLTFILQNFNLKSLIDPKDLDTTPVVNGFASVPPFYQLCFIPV
# Chain of Cytochrome P450 2C9 (P11712 whole entry): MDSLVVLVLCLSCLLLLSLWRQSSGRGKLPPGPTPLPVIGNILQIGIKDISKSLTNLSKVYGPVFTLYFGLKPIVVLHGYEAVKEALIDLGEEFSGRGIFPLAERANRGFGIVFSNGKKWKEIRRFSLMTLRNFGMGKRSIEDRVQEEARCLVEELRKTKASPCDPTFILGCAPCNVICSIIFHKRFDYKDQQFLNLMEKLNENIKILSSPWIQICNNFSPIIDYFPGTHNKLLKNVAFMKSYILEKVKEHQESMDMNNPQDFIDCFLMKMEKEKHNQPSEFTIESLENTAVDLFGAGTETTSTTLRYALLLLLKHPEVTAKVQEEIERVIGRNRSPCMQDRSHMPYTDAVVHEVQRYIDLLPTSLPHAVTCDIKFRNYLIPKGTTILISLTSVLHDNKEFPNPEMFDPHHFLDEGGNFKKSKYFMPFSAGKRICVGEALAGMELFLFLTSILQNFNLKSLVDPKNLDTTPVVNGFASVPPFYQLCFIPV
# Chain of Cytochrome P450 3A4 (P08684 whole entry): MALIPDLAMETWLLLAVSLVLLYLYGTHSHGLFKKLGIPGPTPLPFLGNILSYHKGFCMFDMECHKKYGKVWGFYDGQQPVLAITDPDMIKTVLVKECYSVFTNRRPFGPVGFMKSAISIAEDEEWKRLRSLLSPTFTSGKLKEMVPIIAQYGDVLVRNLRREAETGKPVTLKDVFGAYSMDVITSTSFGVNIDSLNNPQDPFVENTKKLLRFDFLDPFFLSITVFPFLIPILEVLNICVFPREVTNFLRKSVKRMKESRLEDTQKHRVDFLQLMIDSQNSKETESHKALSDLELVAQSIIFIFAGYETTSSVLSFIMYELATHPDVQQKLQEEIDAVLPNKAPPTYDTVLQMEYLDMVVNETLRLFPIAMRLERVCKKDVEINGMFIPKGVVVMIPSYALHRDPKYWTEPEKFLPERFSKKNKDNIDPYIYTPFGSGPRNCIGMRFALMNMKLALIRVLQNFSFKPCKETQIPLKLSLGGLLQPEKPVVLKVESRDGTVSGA
# Chain of Estrogen receptor (P03372 whole entry, looked up): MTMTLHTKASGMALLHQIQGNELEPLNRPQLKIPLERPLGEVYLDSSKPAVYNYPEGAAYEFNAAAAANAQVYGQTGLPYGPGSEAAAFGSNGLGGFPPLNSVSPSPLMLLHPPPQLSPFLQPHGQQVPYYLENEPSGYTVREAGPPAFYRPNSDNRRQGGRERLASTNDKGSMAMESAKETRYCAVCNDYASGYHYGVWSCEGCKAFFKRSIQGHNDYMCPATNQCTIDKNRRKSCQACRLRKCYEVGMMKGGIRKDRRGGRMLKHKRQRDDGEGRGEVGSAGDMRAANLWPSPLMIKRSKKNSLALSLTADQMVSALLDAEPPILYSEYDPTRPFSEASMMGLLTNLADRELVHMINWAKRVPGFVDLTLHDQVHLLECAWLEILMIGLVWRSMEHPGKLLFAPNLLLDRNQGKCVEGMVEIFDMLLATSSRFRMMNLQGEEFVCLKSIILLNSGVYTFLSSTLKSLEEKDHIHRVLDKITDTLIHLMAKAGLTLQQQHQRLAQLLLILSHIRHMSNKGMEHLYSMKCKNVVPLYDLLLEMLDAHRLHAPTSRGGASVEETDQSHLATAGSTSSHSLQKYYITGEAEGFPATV
SMILES,pEC50 [1],pKi [2],Activity [3] [%],Activity [4] [%],Cmax [5] [nM],AUC(0-t) at 5 h [6] [µM·h],solubility [7] [µg/mL],other results
CC[C@H]1[C@@H]2[C@H](O)CCN2C(=O)N1c1ccc(C#N)c(Cl)c1C,8.59,9.15,–,–,–,–,–,–
Cc1c(N2C(=O)N3CC[C@@H](O)[C@H]3[C@@H]2C(F)(F)F)ccc(C#N)c1Cl,8.54,9.00,40,3,819,1.18,–,–
Cc1c(N2C(=O)N3CC[C@@H](O)[C@H]3[C@H]2C(F)(F)F)ccc(C#N)c1Cl,8.68,8.66,30,1,245,0.63,1140,–
Cc1c(N2C(=O)[C@@H]3[C@H](O)CCN3C2=O)ccc(C#N)c1Cl,–,–,–,–,6900,8.8,–,Activity [8]: 59%; Activity [9]: 3%
Cc1c(N2C[C@@H]3[C@H](O)CCN3C2=O)ccc(C#N)c1Cl,7.82,8.70,66,14,3970,6.38,245,–
Cc1c(N2C(=O)N3CC[C@H](O)[C@H]3[C@@H]2C)ccc(C#N)c1Cl,–,–,–,–,1620,2.89,613,Activity [10]: 44%; Activity [11]: 4%
CC[C@H]1[C@@H]2[C@@H](O)CCN2C(=O)N1c1ccc(C#N)c(Cl)c1C,8.74,9.05,101,24,3100,6.08,242,half-life [12]: 5.5 h; bioavailability [13]: 65%; Cmax [14]: 2100 nM; Tmax [15]: 0.8 h; clearance [16]: 58 mL/min/kg; pKi [17]: < 5.00; pKi [18]: < 5.00; pKi [19]: < 5.00; pKi [20]: < 4.00; pIC50 [21]: < 4.00; pIC50 [22]: < 3.70; pIC50 [23]: 5.12; pIC50 [24]: < 4.40; pIC50 [25]: < 4.40; pIC50 [26]: < 4.40; pIC50 [27]: < 4.40; inhibition at 30 µM [28]: 6%
